Source: ChEMBL document CHEMBL4680118, “Cerpegin-derived furo[3,4-c]pyridine-3,4(1H,5H)-diones enhance cellular response to interferons by de novo pyrimidine biosynthesis inhibition” (Eur J Med Chem, 2020)
Calls of active or inactive are those of the source. No cut-off for these calls is given here.

What was measured:
Assay type in all cases: cell-based
[1] = target: T1, Dihydroorotate dehydrogenase (quinone), mitochondrial (Homo sapiens, UniProt Q02127); assay: Inhibition of DHODH in human HEK293 cells transfected with ISRE-luciferase reporter gene assessed as increase in 125 IU/ml IFN-alpha stimulated IFITM3 mRNA expression at 80 uM measured after 16 hrs by RT-qPCR analysis relative to control
Method in brief: (§1)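 ISRE-Luc HEK cells co-treated with increasing IFN-α concentrations and DMSO or compound (80 µM) for 16 h. Total RNA extracted from 2×10^5 cells with DNase step; qPCR 35 cycles. CT values normalized to RPL13A and unstimulated controls (2^-ΔΔCT), expressed as fold change versus DMSO alone. Three independent experiments; two-way ANOVA with Bonferroni.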

[2] = target: T1, Dihydroorotate dehydrogenase (quinone), mitochondrial; assay: Inhibition of DHODH in human HEK-293 cells transfected with ISRE-luciferase reporter gene assessed as increase in IFN-alpha mediated cellular response at 80 uM in presence of orotate measured after 24 hrs by luciferase reporter gene assay; settings: HEK293
Method in brief: (§2)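 ISRE-Luc HEK-293 cells exposed to increasing IFN-α concentrations with DMSO or compound (80 µM), supplemented with uridine (125 µM) or with 3 mM orotate or DHO. Reporter luciferase read after 24 h, normalized to DMSO + IFN-α 250 IU/ml. Means ± SD of three independent experiments; two-way ANOVA.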

[3] = target: T1, Dihydroorotate dehydrogenase (quinone), mitochondrial; assay: Inhibition of DHODH in human HEK293 cells transfected with ISRE-luciferase reporter gene assessed as increase in 60 IU/ml IFN-alpha stimulated IFIT3 mRNA expression at 80 uM measured after 16 hrs by RT-qPCR analysis relative to control; method in brief: as §1
[4] = target: T1, Dihydroorotate dehydrogenase (quinone), mitochondrial; assay: Inhibition of DHODH in human HEK-293 cells transfected with ISRE-luciferase reporter gene assessed as increase in IFN-alpha mediated cellular response at 80 uM in presence of uridine measured after 24 hrs by luciferase reporter gene assay; settings: HEK293; method in brief: as §2
[5] = target: T1, Dihydroorotate dehydrogenase (quinone), mitochondrial; assay: Inhibition of DHODH in human HEK293 cells transfected with ISRE-luciferase reporter gene assessed as increase in 30 IU/ml IFN-alpha stimulated PKR mRNA expression at 80 uM measured after 16 hrs by RT-qPCR analysis relative to control; method in brief: as §1
[6] = target: T1, Dihydroorotate dehydrogenase (quinone), mitochondrial; assay: Inhibition of DHODH in human HEK293 cells assessed as reduction in intracellular pyrimidine level measured after 24 hrs by HPLC coupled spectrophotometry
Method in brief: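 HEK-293 cells plated at 1×10^6 per well, treated 24 h later with compound (80 µM final) or DMSO for 24 h. Pellets deproteinized with 6% perchloric acid, neutralized with Na2CO3, analysed by C18 HPLC at 45°C with ion-pair phosphate/MeOH gradient, detected at 254 nm against reference nucleoside calibration curves. Normalized to viable cell number and DMSO controls.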

T1 sequence (Q02127 whole entry): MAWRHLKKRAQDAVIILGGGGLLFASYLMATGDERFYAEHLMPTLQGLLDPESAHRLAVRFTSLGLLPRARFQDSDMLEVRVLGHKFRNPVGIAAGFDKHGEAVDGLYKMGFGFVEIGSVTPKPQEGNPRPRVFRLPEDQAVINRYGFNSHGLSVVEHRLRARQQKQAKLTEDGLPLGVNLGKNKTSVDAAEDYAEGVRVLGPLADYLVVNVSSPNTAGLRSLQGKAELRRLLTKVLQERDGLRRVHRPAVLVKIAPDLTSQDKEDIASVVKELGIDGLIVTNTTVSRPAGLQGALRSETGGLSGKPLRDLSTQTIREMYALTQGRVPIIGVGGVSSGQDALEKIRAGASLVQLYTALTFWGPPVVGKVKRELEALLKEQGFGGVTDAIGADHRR

Compound: O=C1OC2(CCCCC2)c2ccn(C3CC3)c(=O)c21
- fold change (FC) [1]: 14
- Activity [2]: inactive
- fold change (FC) [3]: 69
- Activity [4]: inactive
- fold change (FC) [5]: 2
- inhibition [6]: Active
